Folding enthalpy and Tm data for 37 sequences are collected here from the array DNA melting data of Ke et al. (doi:10.1101/2024.01.08.574731).

Data set [1] can be described thus: folding enthalpy; higher = less favourable; fluorescence melt of hairpins on a sequencing array, two-state fit. The settings on record: sodium 0.088 M. The procedure, abridged:
(§1)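 Folding enthalpy and melting temperature were estimated with bootstrapped two-state fits and combined across four replicates by inverse-variance weighting, with fitted temperatures raised by 9.35 °C to match UV melts. The data were Cy3 fluorescence of library hairpins, with annealed Cy3 and quencher oligos, on a sequenced MiSeq flow cell in 50 mM Na-HEPES pH 8.0, 25 mM NaCl, imaged in 2.5 °C steps up to 60 °C and normalised to pre-quench Cy3 and control constructs.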

Data set [2] is described as follows: melting temperature; fluorescence melt of hairpins on a sequencing array, two-state fit, raised by 9.35 °C to match UV melts. The settings on record: sodium 0.088 M. The procedure, abridged:
as §1

Turning to GAAACAGGAAACTGTTTC (((((((....))))))), in data set [1], the folding enthalpy is -41.9 kcal/mol. Besides, the Tm in data set [2] worked out at 55.5 °C.

Turning to GAAACCGAAAGGTGCTTC ((((((....)))..))), in data set [1], the folding enthalpy is -19.4 kcal/mol. The Tm in data set [2] was 43.5 °C.

As to GAAACCGAAAGGTGTTTC ((((((....)))..))), the folding enthalpy in data set [1] is -13.2 kcal/mol. Also, in data set [2], the Tm came to 35.9 °C.

Regarding GAAACCGAAAGGTTTTTC ((((((....)))..))), the folding enthalpy in data set [1] is -15.6 kcal/mol. In addition, the Tm in data set [2] amounted to 48.8 °C.

Take GAAACCGGAAACGGTTCC (.(((((....))))).): the folding enthalpy in data set [1] is -13.4 kcal/mol. Further, the Tm in data set [2] was 41.4 °C.

Consider GAAAGACGAAAGTCGTTC (((.(((....))).))), for which, in data set [1], the folding enthalpy is -15.1 kcal/mol. In addition, the Tm in data set [2] was 46 °C.

As to GAAAGCCGAAAGGCATTC (((.(((....))).))), the folding enthalpy in data set [1] was -15.2 kcal/mol. Moreover, in data set [2], the Tm came out at 45.9 °C.

In the case of GAAAGCCGAAAGGCCTTC (((.(((....))).))), in data set [1], the folding enthalpy is -14.4 kcal/mol. Moreover, the Tm in data set [2] was 41.4 °C.

GAAAGCCGAAAGGCTTC (((.(((....)))))): the folding enthalpy in data set [1] was -9.06 kcal/mol. In data set [2], the Tm stood at 50.2 °C.

On to GAAAGCGAAAGCTATTTC ((((((....)))..))), for which, in data set [1], the folding enthalpy was -11.8 kcal/mol. The Tm in data set [2] is 25.2 °C.

GAAAGCGAAAGCTGCTTC ((((((....)))..))): the folding enthalpy in data set [1] was -19.4 kcal/mol. Besides, the Tm in data set [2] came out at 42.9 °C.

Turning to GAAAGCGAAAGCTTATTC ((((((....)))..))), the folding enthalpy in data set [1] is -10.9 kcal/mol. Also, the Tm in data set [2] stood at 32.7 °C.

In the case of GAAAGCGAAAGCTTCTTC ((((((....)))..))), the folding enthalpy in data set [1] was -24.5 kcal/mol. Besides, in data set [2], the Tm came out at 53.5 °C.

GAAAGCGCGAAAGCGTTC (((..(((....)))))): in data set [1], the folding enthalpy was -7.58 kcal/mol. In addition, in data set [2], the Tm is 28.3 °C.

Take GAAAGCGGAAACGCCTTC (((.(((....))).))): the folding enthalpy in data set [1] was -18.4 kcal/mol. In addition, the Tm in data set [2] came out at 34.1 °C.

Consider GAAAGGCGAAAGCCATTC (((.(((....))).))), for which the folding enthalpy in data set [1] was -16.5 kcal/mol. For the same sequence, in data set [2], the Tm was determined as 41.4 °C.

On to GAAAGGGGAAACCTTTTC ((((.((....)).)))), for which, in data set [1], the folding enthalpy was -27.1 kcal/mol. Besides, the Tm in data set [2] amounted to 34.2 °C.

For GAAAGTGGAAACACCTTC (((.(((....))).))), the folding enthalpy in data set [1] is -9.58 kcal/mol. Moreover, in data set [2], the Tm turned out to be 28.8 °C.

Regarding GAAAGTGGAAACACTTCC (.(((((....))))).), the folding enthalpy in data set [1] is -16.6 kcal/mol. Further, the Tm in data set [2] amounted to 33.7 °C.

For GAAATAGCGAAAGCTTTC (((..(((....)))))), the folding enthalpy in data set [1] is -11.8 kcal/mol. In data set [2], the Tm stood at 28.6 °C.

On to GAAATAGGAAACTGTTTC ((((.((....)).)))), for which the folding enthalpy in data set [1] is -21.3 kcal/mol. Further, the Tm in data set [2] amounted to 36.1 °C.

Regarding GAAATCACGAAAGTGTTC (((..(((....)))))), the folding enthalpy in data set [1] was -9 kcal/mol. Moreover, in data set [2], the Tm amounted to 20.8 °C.

On to GAAATCCGAAAGGACTTC (((.(((....))).))), for which the folding enthalpy in data set [1] is -29.8 kcal/mol. The Tm in data set [2] was found to be 37.6 °C.

Take GAAATGGGAAACTATTTC (((((.(....).))))): the folding enthalpy in data set [1] is -23 kcal/mol. The Tm in data set [2] worked out at 33.7 °C.

For the sequence GAAATTGGAAACAATTTC (((((((....))))))), the folding enthalpy in data set [1] is -35.8 kcal/mol. Further, the Tm in data set [2] was determined as 51.3 °C.

In the case of GAACAACCGAAAGGTTTC (((..(((....)))))), in data set [1], the folding enthalpy was -9.63 kcal/mol. For the same sequence, the Tm in data set [2] is 29.3 °C.

GAACAACGAAAGTTCTTC (((.(((....))).))): in data set [1], the folding enthalpy is -29.8 kcal/mol. Further, the Tm in data set [2] was 38.7 °C.

As to GAACAACGAAAGTTTTTC (((.(((....))).))), in data set [1], the folding enthalpy was -17.8 kcal/mol. Moreover, the Tm in data set [2] turned out to be 31.6 °C.

With GAACAAGGAAACTCGTTC ((((.((....)).)))), the folding enthalpy in data set [1] was -16.4 kcal/mol. Moreover, the Tm in data set [2] is 27 °C.

As to GAACAAGGAAACTTGTCC (.(((((....))))).), in data set [1], the folding enthalpy is -15.4 kcal/mol. For the same sequence, the Tm in data set [2] was determined as 31.3 °C.

Regarding GAACACGAAAGTGACTTC ((((((....)))..))), in data set [1], the folding enthalpy is -20.8 kcal/mol. Moreover, in data set [2], the Tm is 35.4 °C.

Take GAACACGAAAGTGCCTTC ((((((....)))..))): in data set [1], the folding enthalpy was -18.7 kcal/mol. For the same sequence, the Tm in data set [2] was determined as 32.9 °C.

Consider GAACACGAAAGTGGATTC ((((((....)))..))), for which the folding enthalpy in data set [1] was -18.6 kcal/mol. The Tm in data set [2] turned out to be 39.8 °C.

Regarding GAACACGAAAGTGTATTC ((((((....)))..))), the folding enthalpy in data set [1] was -9.83 kcal/mol. In addition, the Tm in data set [2] was 33.6 °C.

Take GAACACGAAAGTGTTTTC ((((((....)))..))): in data set [1], the folding enthalpy was -15.1 kcal/mol. Moreover, the Tm in data set [2] is 49 °C.

Consider GAACACGCGAAAGCGTTC (((..(((....)))))), for which the folding enthalpy in data set [1] is -8.07 kcal/mol. For the same sequence, the Tm in data set [2] came out at 27.9 °C.

Regarding GAACACGGAAACATGTTC (((((.(....).))))), the folding enthalpy in data set [1] is -28 kcal/mol. The Tm in data set [2] worked out at 35.1 °C.
